# Source: ChEMBL document CHEMBL1141839, “Antifungal jujubogenin saponins from Colubrina retusa” (1999)
# Calls of active or inactive are those of the source. The calls are words filed in the database; no cut-off is given here.
# Tests used:
# Cryptococcus neoformans [1] = experiment: Antifungal activity against Cryptococcus neoformans after 48 hrs; type: functional
# In short: (§1)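 C. neoformans grown in Mycophil broth to the desired density, then seeded into 96-well plates (modified NCCLS microdilution). Pure compounds added at final 50, 10 and 2 μg/mL. Incubation 48 h, 30 °C, with growth assessed per concentration. MIC is the lowest tested level showing no growth. Amphotericin B positive control.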
# Aspergillus fumigatus [2] = experiment: Antifungal activity against Aspergillus fumigatus after 48 hrs; type: functional
# In short: (§2)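 A. fumigatus spores gently scraped from fungal growth and used as inoculum in a 96-well adaptation of the NCCLS protocol. Pure compounds at final 50, 10 and 2 μg/mL. Incubated 48 h at 30 °C, with growth read at each concentration. MIC is the lowest tested concentration without growth. Amphotericin B positive control.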
# Candida albicans [3] = experiment: Antifungal activity against Candida albicans after 24 hrs; type: functional
# In short: (§3)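 Modified NCCLS broth microdilution in 96-well format. C. albicans grown in SDB to the desired density and seeded into wells. Pure compounds tested at final 50, 10 and 2 μg/mL. Incubated 24 h at 37 °C, with growth scored at each level. MIC is the lowest tested concentration with no growth. Amphotericin B served as positive control.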
# Candida albicans [4] = experiment: Antifungal activity against Candida albicans at 2 ug/mL after 24 hrs; type: functional, organism-based; in short: as §3
# Aspergillus fumigatus [5] = experiment: Antifungal activity against Aspergillus fumigatus at 2 ug/mL after 48 hrs; type: functional, organism-based; in short: as §2
# Cryptococcus neoformans [6] = experiment: Antifungal activity against Cryptococcus neoformans at 2 ug/mL after 48 hrs; type: functional, organism-based; in short: as §1
SMILES,MIC (Cryptococcus neoformans [1]),MIC (Aspergillus fumigatus [2]),MIC (Candida albicans [3]),other results
CC(C)=C[C@H]1C[C@](C)(O)[C@@H]2[C@H]3CC[C@@H]4[C@@]5(C)CC[C@H](O[C@@H]6OC[C@H](O)[C@H](O[C@@H]7O[C@H](CO)[C@@H](O)[C@H](O)[C@H]7OC(=O)/C=C/c7ccc(O)cc7)[C@H]6O[C@@H]6O[C@@H](CO)[C@H](O)[C@H]6O)C(C)(C)[C@@H]5CC[C@@]4(C)[C@@]34CO[C@@]2(C4)O1,50 µg/mL,> 50 µg/mL,> 50 µg/mL,
CC(C)=C[C@H]1C[C@](C)(O)[C@@H]2[C@H]3CC[C@@H]4[C@@]5(C)CC[C@H](O[C@@H]6OC[C@H](O)[C@H](O[C@@H]7O[C@H](CO)[C@@H](O)[C@H](O)[C@H]7O)[C@H]6O[C@@H]6O[C@@H](CO)[C@H](O)[C@H]6O)C(C)(C)[C@@H]5CC[C@@]4(C)[C@@]34CO[C@@]2(C4)O1,50 µg/mL,50 µg/mL,50 µg/mL,
C[C@@H]1[C@H](O)[C@@H](C)/C=C/C=C/C=C/C=C/C=C/C=C/C=C/[C@H](O[C@@H]2O[C@H](C)[C@@H](O)[C@H](N)[C@@H]2O)C[C@@H]2O[C@](O)(C[C@@H](O)C[C@@H](O)[C@H](O)CC[C@@H](O)C[C@@H](O)CC(=O)O[C@H]1C)C[C@H](O)[C@H]2C(=O)O,,,,Activity (Candida albicans [4]): Active; Activity (Aspergillus fumigatus [5]): Active; Activity (Cryptococcus neoformans [6]): Active
CC(C)=C[C@H]1C[C@](C)(O)[C@@H]2[C@H]3CC[C@@H]4[C@@]5(C)CC[C@H](O[C@@H]6OC[C@H](O)[C@H](O[C@@H]7O[C@H](CO)[C@@H](O)[C@H](O)[C@H]7O)[C@H]6O[C@@H]6O[C@@H](COC(=O)CC(=O)O)[C@H](O)[C@H]6O)C(C)(C)[C@@H]5CC[C@@]4(C)[C@@]34CO[C@@]2(C4)O1,,,,Activity (Cryptococcus neoformans [1]): inactive; Activity (Aspergillus fumigatus [2]): inactive; Activity (Candida albicans [3]): inactive
